What was measured:
Canis familiaris [1] = assay: Total time in minutes elapsed from the initiation of the change until return to the pretest value of blood pressure in coronary sinus of anesthetized dog at intravenous dosage of 1 mg/kg; assay type: functional, Canis lupus familiaris
Canis familiaris [2] = assay: Tested for the percent increase in aortic blood pressure (BP) in open chest anesthetized dog at intravenous dosage of 1.00 mg/kg; assay type: functional, Canis lupus familiaris, Artery
How it was run: (§1)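 Open-chest anesthetized dogs, compound given iv at the stated dose. Aortic blood pressure is reported as the change from the control (pre-dose) value. Other set-up follows the group's earlier cardiovascular protocol.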

[3] = Lethal dose in mice after intraperitoneal administration; assay type: toxicity, organism-based; settings: mouse, in vivo, ip
How it was run: (§2)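 Male and female mice, three per dose group, were given the compound by the stated route in increments of 0.5 log doses. The LD50 was estimated as an approximate value.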

[4] = Lethal dose in mice after peroral administration; assay type: toxicity, organism-based; settings: mouse, in vivo, po; how it was run: as §2
Canis familiaris [5] = assay: Total time in minutes elapsed from the initiation of the change until return to the pretest value of heart rate in coronary sinus of anesthetized dog at intravenous dosage of 1 mg/kg; assay type: functional, Canis lupus familiaris
Canis familiaris [6] = assay: Total time in minutes elapsed from the initiation of the change until return to the pretest value of oxygen partial pressure in coronary sinus of anesthetized dog at intravenous dosage of 1 mg/kg; assay type: functional, Canis lupus familiaris
How it was run: (§3)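 Open-chest anesthetized dogs given compound by intravenous injection. Coronary sinus PO2 was monitored, and duration was the total time in minutes from the onset of the change until return to the pretest value.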

Canis familiaris [7] = assay: Tested for percent increase in coronary sinus partial pressure of oxygen (PO2) in open chest anesthetized dog at intravenous dosage of 1.00 mg/kg; assay type: functional, Canis lupus familiaris
Canis familiaris [8] = assay: Total time in minutes elapsed from the initiation of the change until return to the pretest value of heart rate in coronary sinus of anesthetized dog at intravenous dosage of 0.01 mg/kg; assay type: functional, Canis lupus familiaris
Canis familiaris [9] = assay: Tested for the percent increase in aortic blood pressure (BP) in open chest anesthetized dog at intravenous dosage of 0.01 mg/kg; assay type: functional, Canis lupus familiaris, Artery; how it was run: as §1
Canis familiaris [10] = assay: Tested for percent increase in coronary sinus partial pressure of oxygen (PO2) in open chest anesthetized dog at intravenous dosage of 0.01 mg/kg; assay type: functional, Canis lupus familiaris
Canis familiaris [11] = assay: Total time in minutes elapsed from the initiation of the change until return to the pretest value of oxygen partial pressure in coronary sinus of anesthetized dog at intravenous dosage of 0.01 mg/kg; assay type: functional, Canis lupus familiaris
Canis familiaris [12] = assay: Total time in minutes elapsed from the initiation of the change until return to the pretest value of blood pressure in coronary sinus of anesthetized dog at intravenous dosage of 0.01 mg/kg; assay type: functional, Canis lupus familiaris
Canis familiaris [13] = assay: Tested for percent increase in coronary sinus partial pressure of oxygen (PO2) in open chest anesthetized dog at intravenous dosage of 0.10 mg/kg; assay type: functional, Canis lupus familiaris; settings: dose 0.1 mg/kg
Canis familiaris [14] = assay: Total time in minutes elapsed from the initiation of the change until return to the pretest value of blood pressure in coronary sinus of anesthetized dog at intravenous dosage of 0.1 mg/kg; assay type: functional, Canis lupus familiaris
Canis familiaris [15] = assay: Tested for the percent increase in aortic blood pressure (BP) in open chest anesthetized dog at intravenous dosage of 0.10 mg/kg; assay type: functional, Canis lupus familiaris, Artery; settings: dose 0.1 mg/kg; how it was run: as §1
Canis familiaris [16] = assay: Total time in minutes elapsed from the initiation of the change until return to the pretest value of heart rate in coronary sinus of anesthetized dog at intravenous dosage of 0.1 mg/kg; assay type: functional, Canis lupus familiaris
Canis familiaris [17] = assay: tested for the percent increase in heart rate (HR) in open chest anesthetized dog at intravenous dosage of 0.10 mg/kg; assay type: functional, Canis lupus familiaris; settings: dose 0.1 mg/kg
Canis familiaris [18] = assay: Total time in minutes elapsed from the initiation of the change until return to the pretest value of oxygen partial pressure in coronary sinus of anesthetized dog at intravenous dosage of 0.1 mg/kg; assay type: functional, Canis lupus familiaris
Canis familiaris [19] = assay: Total time in minutes elapsed from the initiation of the change until return to the pretest value of heart rate in coronary sinus of anesthetized dog at intravenous dosage of 0.001 mg/kg; assay type: functional, Canis lupus familiaris
Canis familiaris [20] = assay: Tested for the percent increase in coronary sinus partial pressure of oxygen (PO2) in open chest anesthetized dog at intravenous dosage of 0.10 mg/kg; assay type: functional, Canis lupus familiaris; settings: dose 0.1 mg/kg
Canis familiaris [21] = assay: Total time in minutes elapsed from the initiation of the change until return to the pretest value of blood pressure in coronary sinus of anesthetized dog at intravenous dosage of 5 mg/kg; assay type: functional, Canis lupus familiaris
Canis familiaris [22] = assay: Tested for the percent increase in coronary sinus partial pressure of oxygen (PO2) in open chest anesthetized dog at intravenous dosage of 5.00 mg/kg; assay type: functional, Canis lupus familiaris
Canis familiaris [23] = assay: Total time in minutes elapsed from the initiation of the change until return to the pretest value of heart rate in coronary sinus of anesthetized dog at intravenous dosage of 5 mg/kg; assay type: functional, Canis lupus familiaris
Canis familiaris [24] = assay: Total time in minutes elapsed from the initiation of the change until return to the pretest value of oxygen partial pressure in coronary sinus of anesthetized dog at intravenous dosage of 5 mg/kg; assay type: functional, Canis lupus familiaris; how it was run: as §3
Canis familiaris [25] = assay: Tested for the percent increase in coronary sinus partial pressure of oxygen (PO2) in open chest anesthetized dog at intravenous dosage of 1.00 mg/kg; assay type: functional, Canis lupus familiaris
Canis familiaris [26] = assay: Total time in minutes elapsed from the initiation of the change until return to the pretest value of oxygen partial pressure in coronary sinus of anesthetized dog at intravenous dosage of 0.10 mg/kg; assay type: functional, Canis lupus familiaris; settings: dose 0.1 mg/kg
Canis familiaris [27] = assay: tested for percent increase in coronary sinus partial pressure of oxygen (PO2) in open chest anesthetized dog at intravenous dosage of 0.10 mg/kg; assay type: functional, Canis lupus familiaris; settings: dose 0.1 mg/kg
Canis familiaris [28] = assay: Total time in minutes elapsed from the initiation of the change until return to the pretest value of blood pressure in coronary sinus of anesthetized dog at intravenous dosage of 0.10 mg/kg; assay type: functional, Canis lupus familiaris; settings: dose 0.1 mg/kg
How it was run: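 Open-chest anesthetized dogs were given the compound intravenously. Duration is the total minutes from the start of the change until return to the pretest value. Blood pressure was recorded as change from control.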

SMILES	Duration (Canis familiaris [1]) [min]	BP (Canis familiaris [2]) [%]	LD50 [3] [mg/kg]	LD50 [4] [mg/kg]	Duration (Canis familiaris [5]) [min]	Duration (Canis familiaris [6]) [min]	PO2 (Canis familiaris [7]) [%]	Duration (Canis familiaris [8]) [min]	PO2 (Canis familiaris [10]) [%]	Duration (Canis familiaris [11]) [min]	Duration (Canis familiaris [12]) [min]	Duration (Canis familiaris [14]) [min]	BP (Canis familiaris [15]) [%]	Duration (Canis familiaris [16]) [min]	HR (Canis familiaris [17]) [%]	Duration (Canis familiaris [18]) [min]	also measured
Cc1cccc(OCC(O)CNC(=O)[C@H]2OC(n3cnc4c(N)ncnc43)[C@H](O)[C@@H]2O)c1 (stereo partly specified)	30	3	> 300	> 300	1	7	42	–	–	–	–	–	–	–	–	–	–
C=CCNC(=O)[C@H]1OC(n2cnc3c(N)ncnc32)[C@H](O)[C@@H]1O (stereo partly specified)	–	–	200	> 1000	–	–	–	0	129	20	0	–	–	–	–	–	BP (Canis familiaris [9]): 0%
CCC(CC)NC(=O)[C@H]1OC(n2cnc3c(N)ncnc32)[C@H](O)[C@@H]1O (stereo partly specified)	–	–	50	> 300	–	–	–	–	–	–	–	110	9	110	11	110	PO2 (Canis familiaris [13]): 28%
Nc1c2ncn(C3O[C@H](C(=O)NC4CC4)[C@@H](O)[C@H]3O)c2nc[n+]1[O-] (stereo partly specified)	–	–	–	–	–	–	–	–	66	75	60	–	–	–	–	–	BP (Canis familiaris [9]): 15%; Duration (Canis familiaris [19]): 60 min
CCNC(=O)[C@H]1O[C@@H](n2cnc3c(N)ncnc32)[C@@H](OC(C)=O)C1OC(C)=O (stereo partly specified)	–	–	2	2	–	–	–	120	52	120	70	–	–	–	–	–	BP (Canis familiaris [9]): 12%
C=CCNC(=O)[C@H]1O[C@@H](n2cnc3c(N)ncnc32)[C@H]2OC(C)(C)OC12 (stereo partly specified)	30	14	> 1000	> 1000	5	0	0	–	–	–	–	–	–	–	–	–	–
CCCCCCNC(=O)[C@H]1OC(n2cnc3c(N)ncnc32)[C@H](O)[C@@H]1O (stereo partly specified)	0	0	200	500	6	40	100	–	–	–	–	–	–	–	–	–	–
Nc1ncnc2c1ncn2C1O[C@H](C(=O)Nc2ccccc2)[C@@H](O)[C@H]1O (stereo partly specified)	0	0	> 1000	> 1000	7	120	127	–	–	–	–	–	–	–	–	–	–
CNC(=O)[C@H]1O[C@@H](n2cnc3c(N)ncnc32)[C@H](O)[C@@H]1O	–	–	5	20	–	–	–	240	105	14	60	240	–	–	–	240	PO2 (Canis familiaris [20]): 215%
Nc1ncnc2c1ncn2C1O[C@H](C(=O)NCCc2ccccc2)[C@@H](O)[C@H]1O (stereo partly specified)	1	11	500	> 1000	18	25	9	–	–	–	–	–	–	–	–	–	Duration (Canis familiaris [21]): 60 min; PO2 (Canis familiaris [22]): 44%; Duration (Canis familiaris [23]): 6 min; Duration (Canis familiaris [24]): 60 min
CCCONC(=O)[C@H]1OC(n2cnc3c(N)ncnc32)[C@H](O)[C@@H]1O (stereo partly specified)	–	–	200	> 1000	–	–	–	–	–	–	–	13	1	3	6	60	PO2 (Canis familiaris [13]): 52%
Nc1ncnc2c1ncn2C1O[C@H](C(=O)NCc2ccco2)[C@@H](O)[C@H]1O (stereo partly specified)	20	1	–	–	20	20	22	–	–	–	–	–	–	–	–	–	–
CCOCCNC(=O)[C@H]1OC(n2cnc3c(N)ncnc32)[C@H](O)[C@@H]1O (stereo partly specified)	120	15	50	> 1000	120	120	–	0	–	–	–	1	–	–	–	–	BP (Canis familiaris [9]): 8%; PO2 (Canis familiaris [25]): 135%; Duration (Canis familiaris [26]): 6 min
CC(=O)OC1[C@@H](C(=O)NC2CC2)O[C@@H](n2cnc3c(N)ncnc32)[C@H]1OC(C)=O (stereo partly specified)	–	–	5	20	–	–	–	270	67	270	270	–	–	–	–	–	BP (Canis familiaris [9]): 31%
Nc1ncnc2c1ncn2[C@@H]1O[C@H](C(=O)NC2CCCC2)[C@@H](O)[C@H]1O	–	–	200	200	–	–	–	–	–	–	–	120	12	120	25	120	PO2 (Canis familiaris [13]): 83%
C#CCNC(=O)[C@H]1OC(n2cnc3c(N)ncnc32)[C@H](O)[C@@H]1O (stereo partly specified)	180	40	200	> 1000	82	180	–	–	–	–	–	70	5	60	13	70	PO2 (Canis familiaris [13]): 50%; PO2 (Canis familiaris [25]): 133%
CONC(=O)[C@H]1O[C@@H](n2cnc3c(N)ncnc32)[C@H](O)[C@@H]1O	–	–	20	50	–	–	–	60	157	60	41	90	39	10	2	90	BP (Canis familiaris [9]): 9%; PO2 (Canis familiaris [20]): 143%
CCCCNC(=O)[C@H]1OC(n2cnc3c(N)ncnc32)[C@H](O)[C@@H]1O (stereo partly specified)	–	–	–	–	–	–	–	–	–	–	–	40	5	40	16	30	PO2 (Canis familiaris [27]): 30%
C=CCN(CC=C)C(=O)[C@H]1OC(n2cnc3c(N)ncnc32)[C@H](O)[C@@H]1O (stereo partly specified)	0	0	> 300	> 300	0	40	66	–	–	–	–	–	–	–	–	–	–
Nc1ncnc2c1ncn2C1O[C@H](C(=O)NCCO)[C@@H](O)[C@H]1O (stereo partly specified)	–	–	2	5	–	–	–	42	75	90	90	–	–	15	–	–	Duration (Canis familiaris [28]): 240 min; PO2 (Canis familiaris [20]): 163%; Duration (Canis familiaris [26]): 240 min
C=C(C)CNC(=O)[C@H]1OC(n2cnc3c(N)ncnc32)[C@H](O)[C@@H]1O (stereo partly specified)	–	–	500	> 1000	–	–	–	–	–	–	–	15	1	60	19	60	PO2 (Canis familiaris [13]): 38%

Source: ChEMBL document CHEMBL1121608, “Modification of the 5' position of purine nucleosides. 2. Synthesis and some cardiovascular properties of adenosine-5'-(N-substituted)carboxamides” (J Med Chem, 1980)
